Assay results published in ChEMBL document CHEMBL3351374, “Semisynthetic teicoplanin derivatives as new influenza virus binding inhibitors: synthesis and antiviral studies” (Bioorg Med Chem Lett, 2014).
Values after ≈ are worked out from the molar mass of the structure shown.

How the values were obtained:
[1] = tested on: Influenza A virus; experiment: Antiviral activity against Influenza A virus (A/PR/8/34(H1N1)) infected in MDCK cells assessed as reduction in host cell viability after 72 hrs by MTS assay; type: functional, organism-based; settings: A/Puerto Rico/8/1934(H1N1)
[2] = tested on: Influenza A virus; experiment: Antiviral activity against Influenza A virus (A/PR/8/34(H1N1)) infected in MDCK cells assessed as virus-induced cytopathic effect after 72 hrs by microscopy; type: functional, organism-based; settings: A/Puerto Rico/8/1934(H1N1)
[3] = tested on: Influenza A virus; experiment: Antiviral activity against Influenza A virus A/Virginia/ATCC3/2009 infected in MDCK cells assessed as virus-induced cytopathic effect after 72 hrs by microscopy; type: functional, organism-based; settings: A/Virginia/ATCC3/2009, MDCK
[4] = tested on: Influenza A virus; experiment: Antiviral activity against Influenza A virus A/Virginia/ATCC3/2009 infected in MDCK cells assessed as reduction in host cell viability after 72 hrs by MTS assay; type: functional, organism-based; settings: A/Virginia/ATCC3/2009, MDCK
[5] = Antiviral activity against Influenza A virus (A/HK/7/1987(H3N2)) infected in MDCK cells assessed as virus-induced cytopathic effect after 72 hrs by microscopy; type: functional, cell-based, Influenza A virus (A/Hong Kong/7/1987(H3N2))
[6] = Antiviral activity against Influenza A virus (A/HK/7/1987(H3N2)) infected in MDCK cells assessed as reduction in host cell viability after 72 hrs by MTS assay; type: functional, cell-based, Influenza A virus (A/Hong Kong/7/1987(H3N2))
[7] = Cytotoxicity against MDCK cells assessed as reduction in cell viability after 72 hrs by MTS assay; type: cell-based, Canis lupus familiaris; settings: dog
[8] = Cytotoxicity against MDCK cells assessed as change in cell morphology after 72 hrs by microscopy; type: cell-based, Canis lupus familiaris; settings: dog
Procedure, shortened: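 Uninfected MDCK cells exposed to compound. MCC is the minimal concentration causing minimal alterations in cell morphology, assessed by microscopy.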

[9] = Cytotoxicity against chicken RBC assessed as minimum concentration required for hemagglutination by microscopy; type: cell-based, Gallus gallus; settings: erythrocyte
Procedure, shortened: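 Chicken red blood cells incubated with compound without virus. The value is the minimal concentration causing hemagglutination.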

[10] = Inhbition of Influenza A virus (A/X-31(H3N2) hemagglutinin binding to 2 hrs compound pre-incubated MDCK cells assessed as reduction in viral RNA measured after 1 hr by RT-qPCR analysis; type: cell-based
Procedure, shortened: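 Influenza virus binding to MDCK host cells measured with compound at 50, 10, 2 and 0.4 µM.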

[11] = Selectivity ratio of CC50 for MDCK cells assessed as reduction in cell viability after 72 hrs by MTS assay to EC50 for Influenza A virus A/Virginia/ATCC3/2009 infected in MDCK cells; type: cell-based; settings: dog, read-out: Ratio CC50/EC50
[12] = Selectivity ratio of MCC for MDCK cells assessed as change in cell morphology after 72 hrs by microscopy to EC50 for Influenza A virus A/Virginia/ATCC3/2009 infected in MDCK cells; type: cell-based; settings: dog
[13] = tested on: Influenza B virus; experiment: Antiviral activity against Influenza B virus (B/HK/05/1972) infected in MDCK cells assessed as virus-induced cytopathic effect after 72 hrs by microscopy; type: functional, cell-based; settings: B/Hong Kong/05/1972, MDCK
[14] = tested on: Influenza B virus; experiment: Antiviral activity against Influenza B virus (B/HK/05/1972) infected in MDCK cells assessed as reduction in host cell viability after 72 hrs by MTS assay; type: functional, cell-based; settings: B/Hong Kong/05/1972, MDCK
[15] = Retention time of the compound by HPLC method; type: physicochemical
[16] = tested on: Bacillus spizizenii; experiment: Antibacterial activity against Bacillus subtilis ATCC 6633 by broth microdilution method; type: functional
[17] = tested on: Staphylococcus aureus; experiment: Antibacterial activity against methicillin-sensitive Staphylococcus aureus ATCC 29213 by broth microdilution method; type: functional
[18] = tested on: Staphylococcus aureus; experiment: Antibacterial activity against methicillin-resistant Staphylococcus aureus ATCC 33591 by broth microdilution method; type: functional
[19] = tested on: Staphylococcus epidermidis; experiment: Antibacterial activity against biofilm forming Staphylococcus epidermidis ATCC 35984 by broth microdilution method; type: functional
[20] = tested on: Enterococcus faecalis; experiment: Antibacterial activity against Enterococcus faecalis ATCC 29212 by broth microdilution method; type: functional
[21] = tested on: Staphylococcus epidermidis; experiment: Antibacterial activity against biofilm forming Staphylococcus epidermidis harboring mecA gene by broth microdilution method; type: functional
[22] = tested on: Enterococcus faecalis; experiment: Antibacterial activity against vanA gene-positive Enterococcus faecalis 15376 by broth microdilution method; type: functional
[23] = tested on: Enterococcus faecalis; experiment: Antibacterial activity against vanA gene-positive Enterococcus faecalis ATCC 51299 by broth microdilution method; type: functional
[24] = tested on: Influenza A virus; experiment: Antiviral activity against Influenza A virus infected in chicken RBC assessed as minimum concentration required for inhibition of 4 hemagglutinating units of virus-induced hemagglutination after 1 hr by microscopy; type: functional
Procedure, shortened: (§1)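 Chicken red blood cells incubated with virus at 1, 2 or 4 HA-U plus compound. The value is the minimal concentration causing inhibition of hemagglutination.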

[25] = tested on: Influenza A virus; experiment: Antiviral activity against Influenza A virus infected in chicken RBC assessed as minimum concentration required for inhibition of 2 hemagglutinating units of virus-induced hemagglutination after 1 hr by microscopy; type: functional; procedure, shortened: as §1
[26] = tested on: Influenza A virus; experiment: Antiviral activity against Influenza A virus infected in chicken RBC assessed as minimum concentration required for inhibition of 1 hemagglutinating unit of virus-induced hemagglutination after 1 hr by microscopy; type: functional; procedure, shortened: as §1

SMILES | EC50 [1] [µM] | EC50 [2] [µM] | EC50 [3] [µM] | EC50 [4] [µM] | EC50 [5] [µM] | EC50 [6] [µM] | CC50 at 72 h [7] [µM] | MCC at 72 h [8] [µM] | EC50 [13] [µM] | EC50 [14] [µM] | Retention_time [15] [min] | MIC [16] [µg/mL] | MIC [17] [µg/mL] | MIC [18] [µg/mL] | MIC [19] [µg/mL] | MIC [20] [µg/mL] | MIC [21] [µg/mL] | MIC [22] [µg/mL] | MIC [23] [µg/mL] | further results
CCCCCCCCO[C@@H]1[C@@H](OCCCCCCCC)[C@@H](OC)O[C@H](COCCOCCOCCOCCOCc2cn([C@H]3C(=O)N[C@@H]4Cc5ccc(c(Cl)c5)Oc5cc6cc(c5O)Oc5ccc(cc5Cl)[C@@H](O[C@@H]5O[C@H](CO)[C@@H](O)[C@H](O)[C@H]5NC(C)=O)[C@@H]5NC(=O)[C@H](NC(=O)[C@@H]6NC(=O)[C@@H](NC4=O)c4cc(O)cc(c4)Oc4cc3ccc4O)c3ccc(O)c(c3)-c3c(O)cc(O)cc3[C@@H](C(=O)O)NC5=O)nn2)[C@H]1OCc1ccc(OC)cc1 [listing 1 of 2 here] | 1.2 | 0.8 | 1.4 | < 0.8 | 1.8 | 1.2 | 11 | 20 | > 100 | 1.5 | 8.16 |  |  |  |  |  |  |  |  | Activity [9]: 50 µM; IC50 [10]: 4.7 µM; selectivity ratio at 72 h [11]: 4; selectivity ratio at 72 h [12]: 4
CCCCCCCCO[C@@H]1[C@@H](OCCCCCCCC)[C@@H](OC)O[C@H](COCCOCCOCCOCCOCc2cn([C@H]3C(=O)N[C@@H]4Cc5ccc(c(Cl)c5)Oc5cc6cc(c5O)Oc5ccc(cc5Cl)[C@@H](O[C@@H]5O[C@H](CO)[C@@H](O)[C@H](O)[C@H]5NC(C)=O)[C@@H]5NC(=O)[C@H](NC(=O)[C@@H]6NC(=O)[C@@H](NC4=O)c4cc(O)cc(c4)Oc4cc3ccc4O)c3ccc(O)c(c3)-c3c(O)cc(O)cc3[C@@H](C(=O)O)NC5=O)nn2)[C@H]1OCc1ccc(OC)cc1 [listing 2 of 2 here] |  |  |  |  |  |  |  |  |  |  |  | 256 (≈ 117 µM) | 128 (≈ 58.7 µM) | 64 (≈ 29.3 µM) | 16 (≈ 7.34 µM) | 32 (≈ 14.7 µM) | 256 (≈ 117 µM) | 128 (≈ 58.7 µM) | 256 (≈ 117 µM) | Activity [24]: 12 µM; Activity [25]: 6.3 µM; Activity [26]: 0.78 µM
C.CCCCCCCCO[C@H]1[C@@H](OC)O[C@H](COCCOCCOCCOCCOCc2cn([C@H]3C(=O)N[C@@H]4Cc5ccc(c(Cl)c5)Oc5cc6cc(c5O)Oc5ccc(cc5Cl)[C@@H](O[C@@H]5O[C@H](CO)[C@@H](O)[C@H](O)[C@H]5NC(C)=O)[C@@H]5NC(=O)[C@H](NC(=O)[C@@H]6NC(=O)[C@@H](NC4=O)c4cc(O)cc(c4)Oc4cc3ccc4O)c3ccc(O)c(c3)-c3c(O)cc(O)cc3[C@@H](C(=O)O)NC5=O)nn2)[C@@H](O)[C@@H]1OCCCCCCCC [listing 1 of 2 here] | > 100 | > 100 | 1.8 | 1.3 | 2.3 | 2.2 | 12 | ≥ 4 | > 100 | > 100 | 8.17 |  |  |  |  |  |  |  |  | Activity [9]: 50 µM; IC50 [10]: 7 µM; selectivity ratio at 72 h [11]: 4; selectivity ratio at 72 h [12]: 4
C.CCCCCCCCO[C@H]1[C@@H](OC)O[C@H](COCCOCCOCCOCCOCc2cn([C@H]3C(=O)N[C@@H]4Cc5ccc(c(Cl)c5)Oc5cc6cc(c5O)Oc5ccc(cc5Cl)[C@@H](O[C@@H]5O[C@H](CO)[C@@H](O)[C@H](O)[C@H]5NC(C)=O)[C@@H]5NC(=O)[C@H](NC(=O)[C@@H]6NC(=O)[C@@H](NC4=O)c4cc(O)cc(c4)Oc4cc3ccc4O)c3ccc(O)c(c3)-c3c(O)cc(O)cc3[C@@H](C(=O)O)NC5=O)nn2)[C@@H](O)[C@@H]1OCCCCCCCC [listing 2 of 2 here] |  |  |  |  |  |  |  |  |  |  |  | 4 | 16 | 8 | 8 | 2 | 256 | 8 | 4 | Activity [24]: 3.1 µM; Activity [25]: 0.78 µM; Activity [26]: 0.39 µM
COc1ccc(CO[C@H]2[C@H](OC)[C@@H](OC)[C@@H](OC)O[C@@H]2COCCOCCOCCOCCOCc2cn([C@H]3C(=O)N[C@@H]4Cc5ccc(c(Cl)c5)Oc5cc6cc(c5O)Oc5ccc(cc5Cl)[C@@H](O[C@@H]5O[C@H](CO)[C@@H](O)[C@H](O)[C@H]5NC(C)=O)[C@@H]5NC(=O)[C@H](NC(=O)[C@@H]6NC(=O)[C@@H](NC4=O)c4cc(O)cc(c4)Oc4cc3ccc4O)c3ccc(O)c(c3)-c3c(O)cc(O)cc3[C@@H](C(=O)O)NC5=O)nn2)cc1 [listing 1 of 2 here] | > 100 | > 100 | > 100 | > 100 | > 100 | > 100 | 47 | ≥ 20 | > 100 | > 100 | 5.73 |  |  |  |  |  |  |  |  | 
COc1ccc(CO[C@H]2[C@H](OC)[C@@H](OC)[C@@H](OC)O[C@@H]2COCCOCCOCCOCCOCc2cn([C@H]3C(=O)N[C@@H]4Cc5ccc(c(Cl)c5)Oc5cc6cc(c5O)Oc5ccc(cc5Cl)[C@@H](O[C@@H]5O[C@H](CO)[C@@H](O)[C@H](O)[C@H]5NC(C)=O)[C@@H]5NC(=O)[C@H](NC(=O)[C@@H]6NC(=O)[C@@H](NC4=O)c4cc(O)cc(c4)Oc4cc3ccc4O)c3ccc(O)c(c3)-c3c(O)cc(O)cc3[C@@H](C(=O)O)NC5=O)nn2)cc1 [listing 2 of 2 here] |  |  |  |  |  |  |  |  |  |  |  | 16 (≈ 8.06 µM) | 16 (≈ 8.06 µM) | 32 (≈ 16.1 µM) | 16 (≈ 8.06 µM) | 32 (≈ 16.1 µM) | 32 (≈ 16.1 µM) | 32 (≈ 16.1 µM) | 32 (≈ 16.1 µM) | 
NC12CC3CC(CC(C3)C1)C2 [AMANTADINE] | 111 |  | > 500 | > 500 | 0.45 | 0.5 | > 500 | > 500 | > 500 | > 500 |  |  |  |  |  |  |  |  |  | 
NC(=O)c1ncn([C@@H]2O[C@H](CO)[C@@H](O)[C@H]2O)n1 [RIBAVIRIN] | 21 |  |  |  | 6.8 | 7.3 | > 100 | ≥ 20 |  | 8.2 |  |  |  |  |  |  |  |  |  | 
CC(N)C12CC3CC(CC(C3)C1)C2 (stereo unspecified) [RIMANTADINE] | 5.3 | 4.6 | > 500 | > 500 | 0.051 | 0.046 | > 500 | ≥ 500 | > 500 | > 500 |  |  |  |  |  |  |  |  |  | 
CC(=O)N[C@H]1[C@H]([C@H](O)[C@H](O)CO)OC(C(=O)O)=C[C@@H]1NC(=N)N [ZANAMIVIR] | 0.5 | 0.47 | 45 | 20 | 8.9 | 9 | > 100 | > 100 | 12 | 9.4 |  |  |  |  |  |  |  |  |  | 
